Source: PubChem
MEKK2wt PB1 HTS – modulators of MEK5 binding to wildtype MEKK2, primary screen, biochemical, multiplex bead flow cytometry, Alexa488-MEK5. 290,000 tested, 1.1% active. binding response (% of control), % at 10 µM. Alexa488-MEK5 binding to MEKK2 WT; actives lie on both sides. AID 1531, 2009. Mitogen-activated protein kinase kinase kinase 2 (Homo sapiens), Q9Y2U5; in the data active means binding response below about 67% or above about 130%
T cruzi repl – inhibitors of intracellular T. cruzi growth, primary screen, luminescence, NIH3T3 host cells | T. cruzi beta-gal in NIH3T3, 90 h | AID 1885, 2009 | inhibition, % (test concentration not listed) | 300,000 tested, 1.4% active;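 active means mean inhibition across valid replicates above about 55%, limit read from the data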;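 further: signal also drops with host cell toxicity which is not excluded here; higher percent means less beta-gal luminescence so fewer parasites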
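System – NIH/3T3 host cells with β-galactosidase reporter T. cruzi · Doses – single 50 nL compound addition per well in DMSO · Reagent – 5000 T. cruzi trypomastigotes/well · Medium – Low-serum DMEM with 2% FBS · Timing – ≥90 h infection period, 3 h prior cell attachment · Evaluation – parasite load inhibition, % · Technique – GalScreen luminescence, 60 min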
NS3 helicase inh – inhibitors of HCV NS3 helicase, primary screen, biochemical, Cy5 molecular beacon fluorescence. AID 1800, 2009. 290,000 tested, 0.56% active. NS3 helicase DNA unwinding. inhibition, % at 10.9 µM;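 active means inhibition above the mean of all tested compounds plus 3 SD, set per campaign, cut at about 35% in these data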
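assay system = NS3 helicase fragment of HCV | buffer or medium = MOPS pH 6.5, MgCl2, DTT, Tween20, BSA | timing = 60 min unwinding reaction at 25 °C after ATP addition | signal = Cy5 beacon fluorescence read at start and 1 h | read-out basis = % inhibition of unwinding | control set = low DMSO, high thioflavine S at 110 µM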
MEKK3 PB1 HTS – modulators of MEKK3-MEK5 PB1 binding, primary screen, biochemical, wildtype MEKK3, multiplex bead flow cytometry, Alexa488-MEK5; bead-based flow cytometry, Alexa488-MEK5 binding to MEKK3; actives lie on both sides; 0 = blocked by unlabeled MEK5, 100 = vehicle; AID 1529, 2009; binding response (% of control), % at 10 µM; Mitogen-activated protein kinase kinase kinase 3 (Homo sapiens), Q99759; 290,000 tested, 1.4% active;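 active means binding response more than 3 SD above or below the average of its plate-row segment, actives on both sides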;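 further: Alexa488 bead fluorescence after subtracting the streptavidin-only scavenger bead signal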
Target sequence (Q99759 whole entry, looked up): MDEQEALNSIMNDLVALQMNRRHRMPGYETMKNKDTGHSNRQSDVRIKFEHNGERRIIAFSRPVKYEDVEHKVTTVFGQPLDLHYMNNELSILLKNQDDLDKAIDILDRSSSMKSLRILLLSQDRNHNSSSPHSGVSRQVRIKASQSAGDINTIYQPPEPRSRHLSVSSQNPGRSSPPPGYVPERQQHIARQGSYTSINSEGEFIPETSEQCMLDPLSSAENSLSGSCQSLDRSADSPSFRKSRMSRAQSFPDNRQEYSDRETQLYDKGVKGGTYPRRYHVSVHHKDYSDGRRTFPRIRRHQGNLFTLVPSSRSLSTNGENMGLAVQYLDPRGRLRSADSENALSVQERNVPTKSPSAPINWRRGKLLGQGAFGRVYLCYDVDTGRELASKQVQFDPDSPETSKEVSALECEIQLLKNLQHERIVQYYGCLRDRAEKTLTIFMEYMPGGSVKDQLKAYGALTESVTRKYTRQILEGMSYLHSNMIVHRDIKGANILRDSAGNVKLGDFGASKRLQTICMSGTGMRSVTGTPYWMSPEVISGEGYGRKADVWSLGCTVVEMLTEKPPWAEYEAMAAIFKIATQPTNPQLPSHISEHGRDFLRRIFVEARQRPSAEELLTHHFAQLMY
MEKK2 mut-MEK5 – MEK5 binding signal on mutant MEKK2 PB1, primary screen, biochemical, multiplex bead flow cytometry, Alexa488-MEK5; Alexa488-MEK5 binding to MEKK2 mutant; percent response, % at 10 µM; 290,000 tested, 0.35% active; AID 1530, 2009; in the data active means percent response above about 24%, passing the limit was not always enough
DNA FID counter – compounds displacing fluorescent DNA intercalator, primary screen, artefact control for HCV NS3 helicase inhibitor project, biochemical, FID fluorescence. AID 1845, 2009. DNA fluorescent intercalator displacement. inhibition, % at 7.9 µM. 290,000 tested, 0.17% active; in the data active means inhibition above about 37%;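 further: higher means more ethidium bromide displaced from hairpin DNA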
MEKK2wt confirm – modulators of MEK5 binding to wildtype MEKK2, confirmation, biochemical, single concentration, multiplex bead flow cytometry; shares compounds with MEKK3 PB1 HTS; Alexa488-MEK5 binding to MEKK2 WT; actives lie on both sides; binding response (% of control), % at 10 µM; 5,900 tested, 2.4% active; AID 1892, 2009; in the data active means binding response below about 16% or above about 210%; inactive means in between
MEKK2mut confirm – mutant MEKK2 PB1-MEK5 binding signal retest – biochemical, single concentration, multiplex bead flow cytometry, confirmation; shares compounds with MEKK3 PB1 HTS; Alexa488-MEK5 binding to MEKK2 mutant; percent response, % at 10 µM; 5,900 tested, 2% active; AID 1893, 2009; in the data active means percent response mostly above about 71%, no sharp cut-off; inactive means mostly below about 38%;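 further: higher means compound restores mutant binding toward wildtype level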
MEKK3 confirm – MEKK3 wild-type PB1 binding to MEK5, inhibitors, confirmation, biochemical, bead multiplex flow cytometry, single concentration, wildtype | shares compounds with MEKK3 PB1 HTS | Alexa488-MEK5 binding to MEKK3; stronger effect = lower value | binding response (% of control), % at 10 µM | 5,900 tested, 1.8% active;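 active means binding response below 72% of control, or above a set upper limit, though filed actives all read lower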
Large screens that a line does not name were inactive (follow-up assays come after a bar, where shown); [ ] = another dose, or the depositor's remark. The list is not random: actives were taken first. Their share in the collection is about 4.1%.

Cc1ccc2[nH]c3c(c2c1)CN(C(C)C)CC3	none
COc1ccc(/C=C/C(=O)NCCCN2CCCCCC2)cc1	MEKK2wt PB1 HTS 155, MEKK2 mut-MEK5 28 | MEKK2wt confirm inactive | MEKK2mut confirm inactive | MEKK3 confirm inactive
CCCC(=O)N/C(N)=N/c1nc(C)c2cc(C)ccc2n1	none
O=C(CC1C(=O)NCCN1Cc1c(F)cccc1Cl)NCc1ccccc1 (stereo not drawn)	none
O=c1c(C=NCc2cccnc2)c(C(F)(F)F)[nH]n1-c1nc2ccccc2s1	MEKK2 mut-MEK5 275.0 (no result: MEKK2wt PB1 HTS) | MEKK2wt confirm inactive | MEKK2mut confirm inactive | MEKK3 confirm inactive
O=C(CCCN1C(=O)c2ccccc2C1=O)NCc1ccc(F)cc1	MEKK2 mut-MEK5 33.0 | MEKK2wt confirm inactive | MEKK2mut confirm inactive | MEKK3 confirm inactive
COc1cc(OC)cc(C(=O)NC2CC(C)(C)NC(C)(C)C2)c1	none
CC(C)N(Cc1ccccc1)C(=O)COC(=O)/C=C/c1cnc2ccccc2n1	none
Nc1nnn(CC(=O)N/N=C/c2cccc(Cl)c2)n1	none
CCN(CC)CCN(C(=O)c1ccc2c(c1)CCCC2)c1nc2c(C)cccc2s1	MEKK2wt PB1 HTS 158.0, MEKK2 mut-MEK5 29.0 | MEKK2wt confirm inactive | MEKK2mut confirm inactive | MEKK3 confirm inactive
CC(C)Nc1cc(C(C)(C)C)nc2c(-c3ccccc3)cnn12	none (no result: T cruzi repl)
CN(CC(=O)Nc1ccccc1Cl)C(=O)c1ccc(COc2ccccc2)cc1	none (no result: MEKK2wt PB1 HTS, NS3 helicase inh, MEKK3 PB1 HTS, MEKK2 mut-MEK5, DNA FID counter)
O=C(Nc1ccc(S(=O)(=O)Nc2nccs2)cc1)c1cnc(Cl)c(Cl)c1	MEKK3 PB1 HTS 46.0[inhibitor] | MEKK2wt confirm inactive | MEKK2mut confirm inactive | MEKK3 confirm inactive
CCOC(=O)C1=C(c2ccccc2)NC(N)=NC1c1ccc(OCc2ccc(C(=O)OC)cc2)cc1 (stereo not drawn)	MEKK2wt PB1 HTS 194.0 | MEKK2wt confirm 260.0 | MEKK2mut confirm 76.0 | MEKK3 confirm inactive
Cc1ccc(NNc2c(C)nc3ccccc3nc2=O)cc1	none
CS(=O)(=O)N(CC(=O)Nc1ccccc1C(=O)N1CCOCC1)c1ccc(Cl)cc1	MEKK2wt PB1 HTS 43.0[inhibitor], MEKK3 PB1 HTS 44.0[inhibitor] | MEKK2wt confirm inactive | MEKK2mut confirm inactive | MEKK3 confirm inactive
CCCCN(C)C1CCN(C(=S)Nc2ccc(OCC)cc2)CC1	none
CN(C)/C=C/C1=C([N+](=O)[O-])C(c2cccc([N+](=O)[O-])c2)NC(=O)N1 (stereo not drawn)	none
COc1cc(S(=O)(=O)N(Cc2cccnc2)Cc2ccco2)ccc1-n1cnnn1	MEKK3 PB1 HTS 80.0[inhibitor] | MEKK2wt confirm inactive | MEKK2mut confirm inactive | MEKK3 confirm inactive
O=C(c1cc(COc2c(F)cccc2F)on1)N1CCC(c2ccccc2F)C1 (stereo not drawn)	none
COC(=O)c1ccn(CC(=O)NC2CCCCC2)n1	none
CN(C(=O)CSc1nnc(-c2ccncc2)n1Cc1ccccc1)C1CCS(=O)(=O)C1 (stereo not drawn)	none
CCn1cc(S(=O)(=O)Nc2cccnc2)cn1	none
O=C(O)C1Cc2c([nH]c3ccccc23)C(c2ccc3c(c2)OCO3)N1 (stereo not drawn)	MEKK2wt PB1 HTS 6.0[inhibitor] | MEKK2wt confirm inactive | MEKK2mut confirm inactive | MEKK3 confirm inactive
CC(=O)Nc1cc(NC(C)=O)ncn1	MEKK3 PB1 HTS 48.0[inhibitor] | MEKK2wt confirm inactive | MEKK2mut confirm inactive | MEKK3 confirm inactive
O=C(CN1CCC(C(O)(c2ccccc2)c2ccccc2)CC1)Nc1cc(Cl)ccc1Cl	T cruzi repl 55, MEKK3 PB1 HTS 72[inhibitor] | MEKK2wt confirm inactive | MEKK2mut confirm inactive | MEKK3 confirm inactive
O=C(/C=C/c1ccc(N2CCC(c3ccccc3)=N2)cc1)c1ccccc1	MEKK2 mut-MEK5 281 (no result: MEKK2wt PB1 HTS) | MEKK2wt confirm inactive | MEKK2mut confirm inactive | MEKK3 confirm inactive
COc1cccc(N2CCN(S(=O)(=O)c3ccc4c(c3)N(C(C)=O)CCO4)CC2)c1	none
O=C(OCC(=O)c1c[nH]c2ccccc12)c1cccc(S(=O)(=O)N2CCCCCC2)c1	MEKK3 PB1 HTS 130.0 | MEKK2wt confirm inactive | MEKK2mut confirm inactive | MEKK3 confirm inactive
C=CCc1cccc(/C=N/NC(=O)CCCNc2ccc(C)cc2)c1O	MEKK2wt PB1 HTS 248.0, MEKK2 mut-MEK5 89.0 | MEKK2wt confirm inactive | MEKK2mut confirm inactive | MEKK3 confirm inactive
CCOC(=O)C1=NN(c2ccccc2)C2C(=O)N(c3ccccc3OC)C(=O)C12 (stereo not drawn)	none
O=C(Nc1cccnc1)c1ccc(Cl)c(Cl)c1	none
COc1ccccc1Nc1nnc(SCc2cc(=O)n3cc(C)ccc3n2)s1	MEKK3 PB1 HTS 142.0 | MEKK2wt confirm inactive | MEKK2mut confirm inactive | MEKK3 confirm inactive
COc1ccc(N2CC(C(=O)N[C@@H](CC(C)C)C(=O)NC3CCCC3)CC2=O)cc1 (stereo partly drawn)	none
COC(=O)C1CCN(c2ccc([N+](=O)[O-])cc2)CC1	none
CSc1ccc(CN2CCC(CO)(Cc3ccc(Cl)cc3)CC2)cc1	MEKK2wt PB1 HTS 140 | MEKK2wt confirm inactive | MEKK2mut confirm inactive | MEKK3 confirm inactive
CC(O)CNc1nc2ccccc2n1CC(=O)N1CCN(Cc2ccccc2)CC1 (stereo not drawn)	none
COC(=O)c1cc(C)[nH]c2c(C)cc3nc4ccccc4c3c12	none
COc1cc(CNCCCN2CCOCC2)cc(Cl)c1OCC(=O)NC(C)(C)C	none
Cc1nnc(-c2ccc(N3CCCCCC3)c([N+](=O)[O-])c2)o1	none
Clc1ccc(CN2CCN(c3ncccn3)CC2)c(Cl)c1	none
CCCCN(CC)CCCNC(=S)Nc1ccc2nc(N3CCN(C)CC3)cc(C)c2c1	MEKK2wt PB1 HTS 142 | MEKK2wt confirm inactive | MEKK2mut confirm inactive | MEKK3 confirm inactive
Cc1c(C2=CCN(S(=O)(=O)c3ccc(Br)cc3)CC2)c2ccccc2n1C	none
C/C(CC(=O)N1CCN(C=O)CC1)=N\NC(=O)c1ccc(Cl)cc1	none
